From ChEMBL document CHEMBL4513216, “Probing the Open Global Health Chemical Diversity Library for Multistage-Active Starting Points for Next-Generation Antimalarials” (ACS Infect Dis, 2020)

Experiment: Toxicity liver stage against HepG2, at 10uM
Format: cell-based
Set-up: test concentration 10 uM, cell line HepG2-A16-CD81EGFP
Conditions: human, HepG2-A16-CD81EGFP cells; read-out: INHIBITION
Procedure, shortened: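 Uninfected HepG2-A16-CD81EGFP cells, 3 × 10^3 per well, 1536-well, plated on prespotted compound at 10 μM final, parasite-free screening media added to match infected plates; puromycin 10 μM positive, DMSO 0.5% negative; run in parallel with 48 h PbLuc assay at 37 °C, 5% CO2; viability by CellTiter-Glo luminescence, normalized to controls.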

SMILES	cytotoxicity at 10 µM [%]
O=C(CCn1nc(C(=O)Nc2ccccc2)ccc1=O)Nc1nccs1	-2.83
O=C1CCNc2cc3c(cc2CN1CC1CC1)OCO3	-5.83
COc1ccc(-c2nc(C#N)c(N(C)C)o2)cc1S(=O)(=O)N(C)C	-7.19
Cc1nc(C(=O)N2CCN(S(C)(=O)=O)CC2)c(-c2ccccc2)s1	3.23
O=C1CSC(C(F)(F)F)c2c(O)nn(C3CCCC3)c2N1 (stereo unspecified)	3.49
CC(C)Cn1cnc2ccc(NC(=O)CCCn3cccn3)cc2c1=O	-4.06
COc1cc(N2C[C@H](C(=O)NC3CC3)[C@@H]3CCO[C@@H]3C2)ncn1	-5.47
Cn1cc(N2CCC3(CCN(C(=O)[C@H]4CCCO4)C3)C2=O)cn1 (stereo partly specified)	0.893
COc1ncccc1C(=O)N1CC[C@H]2C[C@@H](c3nccs3)O[C@@H]2C1	-0.123
Cc1cccc(Cn2c(=O)[nH]c3csnc3c2=O)c1	3.46
O=C1NC(c2ccccc2)=N[C@@]12CC[C@@H]1CN(Cc3ccco3)C[C@@H]12	-4.34
CN1CC(Oc2ccc(Cl)cc2)=NC(SCC(=O)c2ccccc2)=N1	-0.731
O=C(Nc1cc(-c2ccccn2)no1)C1CC1	-5.34
CC(=O)N1CCC1c1cc(N2CCNC(=O)C2)nc(C)n1 (stereo unspecified)	-1.62
Cc1noc(C2(C)CCCN(C(=O)C(C)C)C2)n1 (stereo unspecified)	-3.97
NC(=O)c1cnc(-c2ccccc2)nc1CCNC(=O)CN1CCCC1	-1.25
Cc1cc(-c2ccccc2C(=O)O)nc(C2CCCN2S(C)(=O)=O)n1 (stereo unspecified)	-3.67
Cn1c(CN2CCCc3cc(F)cc(F)c32)cc(=O)n(C)c1=O	17.3
Cn1cc(C(O)CNC(=O)c2sccc2OC(F)F)cn1 (stereo unspecified)	0.606
CC(C(=O)NC1CC1)S(=O)(=O)Cc1nc(Cc2ccccc2)no1 (stereo unspecified)	5.42
CN(C)c1nc(CNC(=O)NC2CCc3ccccc32)cs1 (stereo unspecified)	-3.41
CCN(CC)S(=O)(=O)NC1CCN(c2ccc(OC)cc2)CC1	3.38
CCN(CC1CCOC1)C(=O)Cn1nnn(-c2cccs2)c1=O (stereo unspecified)	-49.7

SMILES	cytotoxicity at 10 µM [%]
CCn1ccnc1CNCc1ccc(C)cc1OC(C)(C)C	1.03
CSCc1cc(F)ccc1CNC(=O)N1CCOCC1	8.06
CC1CCCN(CCCNC(=O)c2cn(C)nc2-c2cccnc2)C1 (stereo unspecified)	-3.24
CC(CCc1ccccc1F)C(=O)NS(C)(=O)=O (stereo unspecified)	3.12
O=C(CCn1ccccc1=O)Nc1ccc(C(=O)O)cc1	4.74
O=C1CCCN1Cc1nnc(SCc2ccc3c(c2)CCC3)o1	2.03
Cc1ccc(-c2noc(CN3CCC(c4ccn[nH]4)CC3)n2)cc1	12.6
O=S(=O)(CCNCc1ccc(Cl)cc1)N1CCOCC1	4.68
CCc1noc(CN(Cc2cccs2)C2CC2)n1	1.44
O=C(CNC(=O)c1c(F)cccc1Cl)Nc1ccc(F)cn1	8.46
O=C(O)c1nnn(-c2cccc(C(F)(F)F)c2)c1C1CC1	-2.02
CC(C)c1nnc2n1CC(CNCc1nc3ccccc3o1)CC2 (stereo unspecified)	-1.85
Cc1cccc(N(CCC(N)=O)C(=O)c2cnccn2)c1	-1.74
CCc1nc(C(=O)N2CCN(Cc3ccc(Cl)cc3)CC2)c[nH]1	-6.85
CNC(=O)NC(=O)CN1CCN(CC(F)(F)F)CC1(C)C	10.7
CN(c1nc(CSc2nnc(Cn3cncn3)o2)cs1)C1CC1	6.6
Cc1cc(NC(=O)CN(c2ccccc2)C(C)C)on1	-1.54
CC(C)(C)OC(=O)NC1CCC(NC(=O)c2ccc[nH]2)CC1 (stereo unspecified)	-17.1
CCCC(=O)NC(C)(C)Cc1ccccc1OC	5.55
CS(=O)(=O)Cc1ccc(CNc2ncc(C#N)cc2Cl)cc1	3.47
CN(Cc1ccco1)C(=O)CN1CCN(C)c2ccccc2C1	-7.2
CC1(C)CN(C(=O)c2ccc3nncn3c2)CCS1	-4.5
CCc1nc(CC)n(CC(=O)NCc2cccc(C)c2)n1	-2.25

SMILES	cytotoxicity at 10 µM [%]
CCCNC(c1cccnc1)c1ccc(F)cc1F (stereo unspecified)	-2
CC(C)N(CCCNC(=O)C1CCOCC1)S(C)(=O)=O	0.617
COCCNC(=O)Cn1cc(NC(=O)c2cc(Cl)c(Cl)n2C)cn1	-4.01
O=C(c1cc(F)ccc1Br)N1CCN(C(=O)C2CC2)CC1	4.9
N#CCCCn1nnnc1Cc1ccc(Br)cc1	1.56
CCS(=O)(=O)N1CCN(C(C)c2ncc(-c3ccccc3)o2)CC1 (stereo unspecified)	3.44
CCN(CC(=O)NC)S(=O)(=O)c1cnc2c(c1)c(C)nn2C	-1.56
CCC(=O)Nc1ccc(F)c(S(=O)(=O)NC(C)(C)C)c1	-1.74
CCC[C@@H](NC(N)=O)C(=O)N1CCc2ccccc2CC1	7.79
CCOCC1CN(S(=O)(=O)c2cccc(C)c2)Cc2nccn2C1 (stereo unspecified)	-108
O=C(c1ccnn1-c1ccc2ccccn12)N1CCOCC1	-108
CN(C)c1nccc(-c2cnc(N(C)C)[nH]c2=O)n1	-1.17
CC(C)NC(=O)NCc1cc(-c2cccc(Cl)c2)nn1C	3.66
CC(C)c1cc(CN(C)C(=O)CN2CCC(C(N)=O)CC2)no1	-0.0154
COc1cc(OC)cc(-n2ccnc2-c2cc3n(n2)CCNC3)c1	-12.2
CN(C)C1CCCN(C(=O)c2cccc(-c3ncc[nH]3)c2)CC1 (stereo unspecified)	4.2
Cc1cnc(CNC(=O)CC2CCc3ccccc32)cn1 (stereo unspecified)	-0.862
CCCn1c(C)c(CC(=O)NCC(C)O)c2c1CC(C)(C)CC2=O (stereo unspecified)	-7.57
Cc1nc(CC(=O)N2CCCC2c2nc(C(C)C)no2)cs1 (stereo unspecified)	4.33
CCCn1ccnc1CN1CC[C@@H](NC(=O)c2cccnc2)[C@H](O)C1	-7.31
Cc1cnc(C(=O)N2CCN(C(=O)CC(C)C)[C@@H]3CS(=O)(=O)C[C@@H]32)cn1	-3.06
O=C(CCn1cncn1)N1CCC2(CC1)[C@H](O)C[C@@H]2OCCO	-0.387
CN1N=C(C(=O)N2CCCC(CCc3ccccc3)C2)CCC1=O (stereo unspecified)	-10.5

SMILES	cytotoxicity at 10 µM [%]
CCN(Cc1cnn(C)c1)C[C@H]1CC[C@@H](Cc2ccc(C)nc2)O1	5.24
CC(=O)N1CCc2[nH]cnc2C1C1=CCCN(CCn2cccc2)C1 (stereo unspecified)	0.375
O=C(Nc1ccc(F)cc1)C1CNCCN1C(=O)CSc1ccncc1 (stereo unspecified)	-0.316
CC(C)n1cc(CN(Cc2ccsc2)CC2CCCO2)cn1 (stereo unspecified)	-7.89
Cc1ccc(Oc2ncccc2CNC(=O)C2COC(=O)N2)c(F)c1F (stereo unspecified)	1.82
COCCN1CCC(CNc2nccc(-c3cnn(C)c3)n2)CC1	-130
Cc1ccc(C(=O)N2CCCC(N)CC2)cc1N1CCNC1=O (stereo unspecified)	-4.35
c1cc(CCNc2ncnc3c2CCN(Cc2ccoc2)CC3)ccn1	9.08
Cc1nc(N2Cc3cnn(Cc4ccc(F)cc4)c3C2)no1	-3.05
Cc1cnccc1NCCNC1CCSCC1	-9.44
Cc1c(-c2c(-c3ccccc3)ncn2[C@H](CO)C(=O)O)cnn1C	4.28
COCCN(C)C[C@@H]1CN(C(=O)c2ccc(C)c(Cl)c2)C[C@@H]1CO	-0.678
CCCNC(=O)C(C)Oc1ccc(F)cc1 (stereo unspecified)	-3.76
CCCN1CCC(Cc2noc(-c3cc4cccnc4nc3C)n2)CC1	-0.749
CCCS(=O)(=O)N1C[C@H]2OC(=O)N(CCc3cccc(Cl)c3)[C@H]2C1	-2.12
CN(C)C(=O)c1ccc2c(c1)N(C)C(CC(=O)NC(C)(C)CO)CO2 (stereo unspecified)	8.38
CCC(CO)N(Cc1ccccn1)C(=O)c1ccc2c(c1)CCO2 (stereo unspecified)	-14.2
CN(Cc1ccon1)C(=O)C1CC(=O)N(Cc2ccncc2)C1 (stereo unspecified)	-0.368
c1ccc(Cc2noc(CN3CCOC(Cn4cncn4)C3)n2)cc1 (stereo unspecified)	1.28
Cc1nc(C2CCCN2CC(=O)N(C)Cc2ccsc2)no1 (stereo unspecified)	-8.21
CC(C(=O)NCc1ccnc(N2CCCC2)c1)n1cccn1 (stereo unspecified)	0.309
CCn1cnnc1C1CCN(C(=O)c2cc3c(s2)CCCC3)CC1	-1.76
CCCc1noc(CCC(=O)N2CCCC2c2ccncc2)n1 (stereo unspecified)	-2.42

SMILES	cytotoxicity at 10 µM [%]
c1cnn(-c2ccc(CN3CCCC(Cn4cncn4)C3)cc2)c1 (stereo unspecified)	-2.63
CCc1n[nH]c(C2CN(Cc3nnc(C4CC4)o3)CCO2)n1 (stereo unspecified)	-14.3
Cc1nc(CN2CCCC(N(C)Cc3nccn3C)C2)no1 (stereo unspecified)	-16.8
Cc1nc(C(=O)N2CCCC2c2c(C)nn(C)c2C)cs1 (stereo unspecified)	-15.8
CCn1cc(CN2CCCN(C(=O)CCCn3cncn3)CC2)cn1	-12.5
CC(C)c1noc(C(C)N2CCN(Cc3ccsc3)CC2)n1 (stereo unspecified)	-6.85
CC(=O)NCC1CCN(C(=O)c2csc(-c3ccc(C)cc3C)n2)CC1	-10.8
Cc1cn2c(n1)CCC(NC(=O)c1ccc(CS(C)(=O)=O)o1)C2 (stereo unspecified)	-5
c1nnc(Nc2cncc(C3CCCN3)n2)s1 (stereo unspecified)	3.58
Cc1nnc([C@@H]2C[C@H]3CN(C(=O)c4c(C)noc4C)C[C@H]3O2)[nH]1	15.2
Cc1nc(Nc2nncs2)cc(C2CNC2)n1	5.88
O=C1CC[C@H]2[C@H](CCN2c2ccccn2)N1CC1CCOCC1	-36.4
CC(C)N1CCc2c(c(COc3cccnc3)nn2CC2CC2)C1	6.49
CC(C)c1nn(C)c(N(C)C)c1CNC1CCN(C2CC2)CC1	5.6
CC(C)N(CC(=O)O)Cc1cccc(Br)c1	-8.67
Cc1noc(C)c1CN1CCOC2(CCCN(c3nncs3)C2)C1 (stereo unspecified)	-2.82
CC(C)N(C)Cc1cncc2c1CCN(C(=O)c1cccc(C#N)c1)C2	4.01
CC(C)=CCN1C(=O)[C@@H]2CC[C@H]1CN(c1ncccn1)C2	9.14
Cc1cnn(CC2CN(C=C3NN=C(c4occc4C)O3)CCO2)c1 (stereo unspecified)	-2.9
